Screens as filed in PubChem BioAssay.
A selection: hits, their analogues and other compounds. The true share with any hit is near 2.6%.
Scp1 inh – Scp-1 phosphatase inhibitors, primary screen, biochemical, colorimetric, uHTS; 0.88% of 340,000 active; inhibition, % at 20 µM; Carboxy-terminal domain RNA polymerase II polypeptide A small phosphatase 1 (Homo …; AID 493091, 2011; Recombinant Scp1, phosphopeptide, malachite green phosphate absorbance;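 active = inhibition above about 50% at 20 µM, limit read from the data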
Target sequence (Q9GZU7 76-261 limits assumed): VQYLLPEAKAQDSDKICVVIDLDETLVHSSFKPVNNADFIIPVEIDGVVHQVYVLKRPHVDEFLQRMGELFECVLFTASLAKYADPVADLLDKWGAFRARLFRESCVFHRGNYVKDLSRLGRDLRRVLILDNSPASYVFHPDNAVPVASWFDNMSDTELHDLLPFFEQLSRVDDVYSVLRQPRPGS
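Test system: SCP-1 catalytic domain; Buffer or medium: Acidic Tris acetate buffer with magnesium and detergent; Also added: Phosphorylated 17-residue peptide substrate; Compound: single 20 µM dose, 1% DMSO; Schedule: enzyme reaction 45 min at room temperature, colour 5 min, stabilisation 30 min; Signal: Phosphate-binding colour reagent, absorbance read at 630 nm.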
LMPTP inh – LMPTP phosphatase inhibitors, primary screen, biochemical, fluorescence intensity, uHTS | 0.22% of 360,000 active | recombinant LMPTP-A, OMFP fluorogenic substrate | inhibition, % at 20 µM | Low molecular weight phosphotyrosine protein phosphatase (Homo sapiens), P24666;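 active = compounds that cut the enzyme signal by at least half of the control window in the single-dose screen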
Target sequence (P24666 whole entry, looked up): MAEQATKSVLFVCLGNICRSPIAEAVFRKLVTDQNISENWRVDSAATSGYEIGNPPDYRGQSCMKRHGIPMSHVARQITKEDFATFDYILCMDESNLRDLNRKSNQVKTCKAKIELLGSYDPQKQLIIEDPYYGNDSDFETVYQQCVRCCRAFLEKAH
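Test system: LMPTP-A phosphatase enzyme; input: 0.625 nM LMPTP-A final; reagent: OMFP substrate, 400 µM final; compound dosing: 20 µM single dose, 3% DMSO; incubation: 50 min dark incubation at room temperature; measured by: endpoint fluorescence intensity from OMFP dephosphorylation; measure: % inhibition relative to no-enzyme and uninhibited control wells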
rCAG RNA binder – binders of r(CAG) RNA repeats, primary screen, biochemical, fluorescence. r(CAG) RNA repeat, TO-PRO-1 dye displacement fluorescence. 1.3% of 370,000 active. inhibition, % at 3 µM;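 active = inhibition above the plate cutoff, the mean of all test compounds on that plate plus 3 SD, cut at about 35% in these data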;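 note: higher means more dye released from RNA so lower well fluorescence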
NadD inh – inhibitors of S. aureus NadD, primary screen, biochemical, colorimetric, uHTS. Nicotinate-nucleotide adenylyltransferase NadD (Staphylococcus aureus N315). purified NadD enzyme, colorimetric absorbance read-out. inhibition, % at 20 µM. 0.78% of 360,000 active. AID 602399, 2012; in the data active = inhibition above about 26%
STEP block – STEP phosphatase inhibitors, primary screen, biochemical, fluorescence intensity, uHTS; Tyrosine-protein phosphatase non-receptor type 5 (Homo sapiens), P54829; inhibition, % at 20 µM; recombinant STEP, OMFP fluorogenic substrate; 0.25% of 360,000 active; AID 588621, 2011;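 active = inhibition at 20 µM, scaled per plate between control wells, above about 37%, limit read from the data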
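Material: STEP (striatal-enriched tyrosine phosphatase) enzyme, cell-free; Compound dosing: 20 µM single dose in 1% DMSO; Technique: fluorescence read at 480 nm ex / 540 nm em; Times: reaction 20 min, ambient temperature; Medium: 50 mM Bis-Tris pH 6.0 with 2.5 mM DTT and 0.005% Tween 20; Also added: OMFP at 25 µM.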
Scp-1 conf – Scp-1 phosphatase inhibitors, retest, confirmation, biochemical, colorimetric, single concentration; 61% of 2,500 active; recombinant SCP-1 catalytic domain, phosphate release, malachite green absorbance; AID 540281, 2011; inhibition, % at 20 µM; shares compounds with Scp1 inh
Scp-1 MG ctr – colorimetric readout interference by compounds, confirmation, artefact control for Scp-1 inhibitor project, biochemical, single concentration; apparent inhibition (interference), % at 20 µM; shares compounds with Scp1 inh; Colorimetric interference counterscreen, malachite green absorbance 630 nm; 2,500 tested, under 10 active; AID 540313, 2011;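 note: compounds added after enzyme reaction finished so only phosphate colour detection is probed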
Scp1 DSF – Scp-1 binding by thermal shift, confirmation, orthogonal assay for Scp-1 inhibitor project, biophysical, differential scanning fluorimetry; shares compounds with Scp1 inh; Recombinant SCP1, Sypro Orange thermal shift Tm; thermal shift relative to vanadate control, % at 40 µM; 25% of 1,500 active;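 active = substances whose mean melting-temperature shift, as a percentage of the reference inhibitor's shift, reaches about 5.3%, limit read from the data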
Hits are given with their value; – = inactive; · = no result given.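 Rule for the calls, unless noted: active = inhibition of at least 30% at 20 µM; inactive = the rest.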

SMILES	Scp1 inh	LMPTP inh	rCAG RNA binder	NadD inh	STEP block	Scp-1 conf	Scp-1 MG ctr	Scp1 DSF
O=C(COC(=O)c1ccc(NS(=O)(=O)c2cccs2)cc1)Nc1nc2c(F)c(F)c(F)cc2s1	51	–	·	50	–	65	–	26
Cc1cccc(Cn2cc(CN3CC(N4CCN(CCOC(=O)c5cc6ccccc6o5)CC4)CS3(=O)=O)nn2)c1 (stereo not drawn)	·	·	–	·	·	·	·	·
O=C(NCCN1CCNC1=O)C1CCC(=O)N(Cc2ccccc2F)C1 (stereo not drawn)	–	–	–	–	–	–	–	·
COc1ccc(C(=O)N/N=C/c2ccc(OC(=O)c3cccc4ccccc34)c([N+](=O)[O-])c2)cc1	91.8	–	–	–	–	65.1	–	6.6
COc1ccc(/C=C(\NC(=O)c2ccccc2)C(=O)OC[C@@H]2CCC[N+]3(C)CCCCC23)cc1OC (stereo partly drawn)	102.1	–	–	–	–	89.2	–	–
C=CCN1[C@H](Cc2ccccc2)COc2cccc(N3CCSCC3)c2S1(=O)=O	·	·	–	·	·	·	·	·
Cc1noc(C)c1S(=O)(=O)N1CCCc2nc(-c3ccc(Br)cc3)ccc21	·	·	–	·	·	·	·	·
CSc1ccc(CCNS(=O)(=O)c2csc(C(N)=O)c2)cc1	–	–	–	–	–	–	–	·
O=C(c1cccc(NS(=O)(=O)c2ccc(Br)cc2)c1)N1CCCCC1	–	–	–	–	–	·	·	·
COc1ccc(CN2C3=N[C@H](c4ccccc4)CC(=O)N3/C(=C\c3ccccc3)C2c2ccco2)c(OC)c1 (stereo partly drawn)	·	·	–	·	·	·	·	·
COc1ccccc1-n1c(SCC(=O)O)nc2c(sc(=S)n2-c2ccccc2C)c1=O	–	–	–	–	–	·	·	·
COC(=O)c1c(NC(=O)COC(=O)c2ccccc2O)sc2c1CCCCC2	–	–	–	–	–	·	·	·
O=C(NC1CCC(O)CC1)c1cc(-c2ccco2)nc2ccccc12 (stereo not drawn)	51	–	–	–	–	57	–	–
CC(C)C(=O)Nc1ccc(C(=O)N/N=C/c2cc(Br)cc(Br)c2O)cc1	54.6	–	–	–	–	–	–	·
CCCc1ccc2oc(C(=O)N3CCC(COC)C3)c(C)c2c1 (stereo not drawn)	69.1	–	–	–	–	–	–	·
COc1cccc(NC(=O)CSc2ncnc3c2oc2ccccc23)c1	–	–	–	–	–	·	·	·
N#C/C(=C\c1c(N(Cc2ccccc2)Cc2ccccc2)nc2ccccn2c1=O)C(N)=O	55.7	–	–	–	–	–	–	·
O=C(O)C1CC=CCC1C(=O)N1CCc2ccccc21 (stereo not drawn)	52	–	–	–	–	49	–	–
Cc1cc(Cl)ccc1OCC(=O)OC(C)C(=O)N(C)C (stereo not drawn)	55.4	–	–	–	–	46.3	–	–
COC(=O)c1cc(-c2ccc3ccccc3c2)c(=O)n2c1CCC2	·	·	–	·	·	·	·	·
O=C(Cc1cccc2ccccc12)NN1C(=O)CSC1=S	–	–	–	–	–	·	·	·
COc1ccc(NC(=O)Nc2ccc(N(C)C)cc2)cc1	56.6	–	–	–	–	–	–	·
Cc1cc(C)cc(NC(=O)NCCCN2CCN(c3ccc(F)cc3)CC2)c1	·	·	–	·	·	·	·	·
O=C(O)CSc1c2c(nc3cc(C(=O)Nc4ccc(F)c(Cl)c4)ccc13)CCCC2	52.0	–	–	–	–	82.8	–	–
O=[N+]([O-])c1ccc(C=NNC(=S)Nc2ccc(F)cc2)cc1	–	–	–	–	–	·	·	·
SMILES	Scp1 inh	LMPTP inh	rCAG RNA binder	NadD inh	STEP block	Scp-1 conf	Scp-1 MG ctr	Scp1 DSF
CCOc1cc(C2C3=C(CC(C)(C)CC3=O)N(CCOC)C3=C2C(=O)CC(C)(C)C3)ccc1OC	54.3	–	–	–	–	–	–	·
Cc1cccc(CNS(=O)(=O)c2csc(C(N)=O)c2)c1	–	–	–	–	–	–	–	·
COc1ccc2[nH]c(=O)c(CN(C(=O)c3ccco3)C(C)C)cc2c1	60.1	–	–	–	–	–	–	·
CC[N+]1(CC)CC2CCC(C)(C1)C2(C)C (stereo not drawn)	53.4	–	–	–	–	88.0	–	–
C[N+]1=C(N)NC2=C3CCCCC3n3c(=O)n(-c4ccccc4)c(=O)n3C2C1 (stereo not drawn)	·	·	–	·	·	·	·	·
CCn1c(C)[n+](CC)c2ccc(S(=O)(=O)N(C)C)cc21	89	–	–	–	–	–	–	·
C=CCN1C(C(=O)OC)CN(Cc2cn(Cc3ccc(C)cc3)nn2)CCS1(=O)=O (stereo not drawn)	·	·	–	·	·	·	·	·
CCC(C)N(C(=O)c1ccc(CNC(=O)c2cccc(Br)c2)cc1)C(C)CC (stereo not drawn)	·	·	–	·	·	·	·	·
Cc1ccc(C2C(C(=O)c3ccco3)=C(O)C(=O)N2c2nnc(C)s2)cc1 (stereo not drawn)	–	–	–	–	–	·	·	·
C/C(=N\NC(=O)c1cc(C)nc2ccccc12)c1ccco1	–	–	–	–	–	·	·	·
O=C(NCc1ccco1)C1CCCN(S(=O)(=O)c2ccccc2F)C1 (stereo not drawn)	·	·	–	·	·	·	·	·
CCn1c(COc2cccc(C)c2)nnc1SCC(=O)Nc1cccc(C(=O)O)c1	–	–	–	–	–	·	·	·
Cc1ccccc1NC(=O)Nc1ccc2c(c1)C(=O)N(C)[C@H]1CC[C@H](CC(=O)NCC3CC3)O[C@@H]1CO2	·	·	–	·	·	·	·	·
O=C(O)c1ccc(CSc2nc(-c3ccc(Cl)cc3)cc(C(F)(F)F)n2)cc1	–	–	–	–	–	·	·	·
COCCNC(=O)C1c2ccccc2C(=O)N(CCOC)C1c1ccc(F)cc1 (stereo not drawn)	52	–	–	–	–	–	–	·
COc1ccc(S(=O)(=O)NCCN2CCOCC2)c(C)c1C	81	–	–	–	–	–	–	·
COc1ccc(S(=O)(=O)Oc2cccc(/C=N/N=C3/NC(=O)C(CC(=O)O)S3)c2)cc1 (stereo not drawn)	–	–	–	–	–	·	·	·
CCN(CC)C(=O)CC[C@H]1CC[C@]2(CCCN(Cc3cccc4ccccc34)C2)O1	·	·	–	·	·	·	·	·
